Source: PubChem BioAssay (The Scripps Research Institute Molecular Screening Center)
RBBP9 inh: human RBBP9 hydrolase inhibition; O75884; recombinant RBBP9, FP-Rh probe fluorescence polarization; inhibition, % at 7.94 µM; actives 0.2% (n = 220,000); AID 1515;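 active means inhibition above the campaign mean of all tested compounds plus 3 SD, cut at about 14% in these data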
Target sequence (O75884 whole entry, looked up): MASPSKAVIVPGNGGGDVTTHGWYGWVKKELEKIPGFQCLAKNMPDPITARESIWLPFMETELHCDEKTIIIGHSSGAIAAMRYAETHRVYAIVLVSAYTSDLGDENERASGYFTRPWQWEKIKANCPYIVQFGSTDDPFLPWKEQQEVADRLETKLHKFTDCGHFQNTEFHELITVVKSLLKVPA
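System: RBBP9 protein / Quantity: 2.5 µM RBBP9 dispensing solution, before mixing / Also added: Serine-hydrolase probe FP-Rh, 375 nM pre-mixing / Dosing: 7.94 µM single dose, 0.794% DMSO / Timing: enzyme-compound preincubation 30 min, then probe labeling 45 min, 25 °C / Signal: FP readout at 525/598 nm / Controls: DMSO-treated enzyme wells and wells lacking RBBP9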
pPAFAH inh: pPAFAH (human) enzyme inhibition; Q13093; actives 1.5% (n = 330,000); inhibition, % at 3.39 µM; recombinant pPAFAH, FP-rhodamine probe fluorescence polarization;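 active means inhibition above the mean inhibition across the screen plus 3 SD, cut at about 25% in these data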;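 further: inhibitors block binding of the rhodamine activity-based probe so polarization drops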
PAFAH1B3 FP inh: PAFAH1B3 (human) inhibition. recombinant PAFAH1B3, FP-rhodamine probe, fluorescence polarization. inhibition, % at 3.39 µM. actives 0.28% (n = 340,000);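 active means inhibition above the screen-wide average of all tested compounds plus 3 SD, cut at about 25% in these data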
PAFAH1B2 inh: inhibitors of human PAFAH1B2. P68402. recombinant PAFAH1B2, FP-rhodamine activity probe, fluorescence polarization. inhibition, % at 3.39 µM. actives 1.2% (n = 340,000);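 active means inhibition above the mean of all tested compounds plus 3 SD, cut at about 24% in these data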
Target sequence (P68402 whole entry, looked up): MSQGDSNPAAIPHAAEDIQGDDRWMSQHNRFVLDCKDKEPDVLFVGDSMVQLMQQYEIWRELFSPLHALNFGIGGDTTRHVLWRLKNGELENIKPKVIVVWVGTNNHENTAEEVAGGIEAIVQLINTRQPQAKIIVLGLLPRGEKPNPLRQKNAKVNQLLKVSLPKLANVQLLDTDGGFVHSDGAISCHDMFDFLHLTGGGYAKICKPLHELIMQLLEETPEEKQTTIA
PAFAH2 inh: PAFAH2 (human) inhibition. Q99487. recombinant PAFAH2, FP-rhodamine activity probe, fluorescence polarization. inhibition, % at 3.39 µM. actives 0.99% (n = 340,000). AID 492956;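 active means inhibition above the mean over all tested compounds plus 3 SD, cut at about 30% in these data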;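 further: inhibitors block probe labeling of enzyme so polarization drops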
PAFAH2 confirm: confirmation of human PAFAH2 inhibitors; shares compounds with PAFAH2 inh; recombinant PAFAH2, FP-rhodamine activity probe, fluorescence polarization; inhibition, % at 3.39 µM; actives 65% (n = 2,300); AID 493030;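 active means mean inhibition over three repeats above a set limit taken from the earlier primary screen, cut at about 30% in these data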;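 further: inhibitor blocks binding of rhodamine activity probe so polarization falls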
Hits are given with their value; i = inactive; nt = not tested or not shown. A selection: hits, their analogues and other compounds. The true share with any hit is near 2.7%.

SMILES	RBBP9 inh	pPAFAH inh	PAFAH1B3 FP inh	PAFAH1B2 inh	PAFAH2 inh	PAFAH2 confirm
O=C(O)c1cccc2c1-c1ccccc1/C2=N\Nc1ccccc1	nt	i	i	i	i	nt
O=C(COC(=O)c1ccco1)NCc1ccc(Cl)cc1Cl	nt	i	i	i	69.3	51.2
CCOC(=O)c1c(OCCO)nn(-c2ccc(Cl)cc2)c1N	i	i	i	i	i	nt
Cc1ccc(C(=O)OCC(=O)Nc2ccc(F)c(Cl)c2)o1	nt	i	i	i	85	75
CCN(CC)S(=O)(=O)c1ccc(/C=C/C(=O)OCC(=O)NNC(=O)c2ccc(OC)cc2)cc1	nt	i	i	i	43.2	i
O=C(CN1C(=O)NC2(CCCCC2)C1=O)Nc1ccccc1N1CCCC1	nt	i	i	i	i	nt
CC(=O)Oc1ccc2c(=O)oc(-c3ccccc3)nc2c1	nt	i	i	i	41	40
Cc1ccccc1-n1cc(-c2ccc(Br)cc2)nc1SCC(N)=O	i	i	nt	nt	nt	nt
O=C(Nc1ccccc1)Nc1cccc(Cl)c1Cl	i	i	i	i	i	nt
COc1ccc(NS(=O)(=O)c2cc([N+](=O)[O-])ccc2NN=Cc2ccccc2OCC(=O)O)cc1	nt	i	i	i	48.9	i
CC1CCCC(NC(=O)COC(=O)/C=C/c2ccco2)C1C (stereo not given)	nt	i	i	i	86	79
CC(=O)Nc1cccc(-c2nc3ccccc3c(=O)o2)c1	i	i	i	i	i	nt
O=C(CNC(=O)C12CC3CC(CC(C3)C1)C2)N1CCN(S(=O)(=O)c2cccs2)CC1	i	i	i	i	i	nt
CCN(CC)S(=O)(=O)c1ccc(/C=C/C(=O)OCC(=O)NCc2ccc3c(c2)OCO3)cc1	i	i	i	i	47.9	30.1
C=CCn1c(SCC(=O)N(C)C2CCCCC2)nnc1C1CC1	nt	i	i	i	34.3	i
COc1cccc(/C=C/C(=O)OCC(=O)Nc2cccc(S(=O)(=O)N(C)C)c2)c1	i	i	i	i	69	60
Cc1ccc(C)c(S(=O)(=O)Nc2ccc3oc(C)c(C(=O)O)c3c2)c1	nt	i	i	i	38	i
NC(=O)COC(=O)c1ccccc1SCC(=O)NC1CCCCCC1	i	i	i	i	61.4	49.5
O=C(OCc1nnc(-c2ccccc2)o1)C1=COCCO1	i	i	i	i	44.3	30.8
Cc1cc(C(=O)OCC(=O)Nc2ccc(F)c(F)c2F)c(C)o1	i	i	i	i	52	50
O=C1OC(c2ccccc2)Sc2ccccc21 (stereo not given)	nt	nt	i	i	80.8	85.3
COc1ccc(NC(=O)COC(=O)C2CCCCC2)c([N+](=O)[O-])c1	i	i	i	i	30	i
CN(C)S(=O)(=O)c1cc(NC(=O)COC(=O)c2nc(Cl)ccc2Cl)ccc1Cl	nt	i	i	i	i	nt
O=C1N/C(=N/N=C/c2ccccc2)SC1(c1ccccc1)c1ccccc1	i	i	i	i	i	nt
O=C(OCc1nnc(-c2ccccc2)o1)c1ccc(Cl)cc1	i	i	i	i	43.0	37.5
SMILES	RBBP9 inh	pPAFAH inh	PAFAH1B3 FP inh	PAFAH1B2 inh	PAFAH2 inh	PAFAH2 confirm
COc1cccc2sc(Nc3nnc(-c4cccs4)o3)nc12	i	i	i	i	i	nt
O=C(/C=C/c1ccco1)NC(=S)Nc1ccccc1O	i	i	nt	nt	nt	nt
CC(=O)Nc1ccc(NC(=O)COC(=O)/C=C/c2ccc3c(c2)OCO3)cc1	nt	i	i	i	i	nt
COc1ccc(C(CCN)Cc2ccccc2)cc1 (stereo not given)	i	i	i	i	i	nt
COCCNc1nc(C)c(C(C)=O)s1	i	i	i	i	i	nt
O=C(O)C1CSC(c2ccco2)N1 (stereo not given)	i	i	i	i	32	i
N/C(Cc1cccc2ccccc12)=N\OC(=O)c1ccc2c(c1)OCO2	i	i	i	i	81	78
O=C(Nc1ccccc1)Nc1ncc([N+](=O)[O-])s1	i	nt	i	i	i	nt
COc1cccc(/C=C/c2n[nH]c(=O)c(C#N)c2C)c1	nt	i	i	i	i	nt
Cc1ccc2nc(C)c3c(c2c1)N(c1ccc(F)cc1)CC3	i	i	nt	nt	nt	nt
COc1ccc(C2=CC(=O)C[C@H](c3ccc(OC)c(OC)c3)C2)cn1	nt	i	i	i	i	nt
